Results pooled from the literature.
Each line is one published result; the experiments were not run side by side.
Target: Rhodopsin kinase GRK7 (GRK7, Homo sapiens, UniProt Q8WTQ7)
Sequence (Q8WTQ7 1-553, as in one of the studies): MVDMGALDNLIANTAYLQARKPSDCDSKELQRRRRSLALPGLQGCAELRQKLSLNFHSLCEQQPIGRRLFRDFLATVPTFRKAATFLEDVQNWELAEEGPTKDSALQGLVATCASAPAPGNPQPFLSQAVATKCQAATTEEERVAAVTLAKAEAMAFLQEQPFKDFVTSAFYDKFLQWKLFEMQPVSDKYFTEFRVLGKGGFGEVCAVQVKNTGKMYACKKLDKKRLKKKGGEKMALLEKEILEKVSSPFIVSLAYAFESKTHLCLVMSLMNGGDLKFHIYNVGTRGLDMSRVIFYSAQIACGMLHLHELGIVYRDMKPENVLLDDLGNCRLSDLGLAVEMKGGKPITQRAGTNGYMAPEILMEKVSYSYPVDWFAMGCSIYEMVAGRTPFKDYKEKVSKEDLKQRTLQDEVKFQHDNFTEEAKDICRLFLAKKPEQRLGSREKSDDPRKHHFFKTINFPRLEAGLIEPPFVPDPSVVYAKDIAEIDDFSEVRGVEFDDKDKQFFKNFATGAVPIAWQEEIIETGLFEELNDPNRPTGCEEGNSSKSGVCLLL

| SMILES | effect on | action | technique | concentration | measurement | result |
| --- | --- | --- | --- | --- | --- | --- |
| CC(C)(C)c1cc(C=C(C#N)C#N)cc(Br)c1O | enzyme activity | inhibitor |  | 0.5 µM | remaining activity | 107% |
| Nc1ncc(-c2nc(N3CCOCC3)nc(N3CCOCC3)n2)c(C(F)F)n1 | binding |  | competition with immobilised ligand | 10 µM | remaining binding | 67% |
| O=c1[nH]c2ccccc2n1C1CCN(Cc2ccc(-c3[nH]c4cc5ncnc5cc4nc3-c3ccccc3)cc2)CC1 | cell-free assay |  |  | 0.5 µM | remaining signal | 98.5% |
| Cn1cc(-c2cc(F)cc(N3CCn4c(cc5c4CCCC5)C3=O)c2CO)cc(Nc2ccc(N3CCN(C4COC4)CC3)cn2)c1=O | enzyme activity | inhibitor |  | 0.1 µM | inhibition | 2% |
| N#CC1(c2ccccn2)CCN(Cc2cc(C(=O)O)c(=O)n3ccccc23)CC1 | cell-free assay |  | competition with immobilised ligand | 1 µM | remaining binding | 77% |
| COc1ncccc1-c1cnn2ccc(N3CCN(C(=O)OC(C)C)CC3)nc12 | binding |  | competition with immobilised ligand | 1 µM | remaining binding | 100% |
| Cn1cc(-c2cccc(N3CCc4c(sc5c4CC(C)(C)C5)C3=O)c2CO)cc(Nc2ccncn2)c1=O | enzyme activity | inhibitor |  | 1 µM | inhibition | 3% |
| Cn1cncc1[C@@](O)(COc1ccc(C#N)cc1-c1ccc(OC(F)(F)F)cc1)c1ccc(C#N)cc1 | cell-free assay |  | competition with immobilised ligand | 1 µM | remaining binding | 81% |
